Assay results published in ChEMBL document CHEMBL4257543, “Structural optimization and antibacterial evaluation of rhodomyrtosone B analogues against MRSA strains” (Medchemcomm, 2018).
In brackets after ≈: the same amount, converted by molar mass. Activity calls are given as the source filed them.

Columns and labels:
Staphylococcus aureus [1] = test: Antibacterial activity against methicillin-resistant Staphylococcus aureus JCSC 4788 by micro dilution susceptibility test; type: functional
Procedure, shortened: (§1)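 Microbroth dilution MIC in Mueller–Hinton broth following CLSI guidelines, vancomycin as positive control; resazurin added as visible growth indicator. Assays run at least in triplicate.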

Staphylococcus aureus [2] = test: Antibacterial activity against Staphylococcus aureus ATCC 6538 by micro dilution susceptibility test; type: functional; procedure, shortened: as §1
Staphylococcus aureus [3] = test: Antibacterial activity against Staphylococcus aureus ATCC 29213 by micro dilution susceptibility test; type: functional; procedure, shortened: as §1
Staphylococcus aureus [4] = test: Antibacterial activity against Staphylococcus aureus CMCC 26003 by micro dilution susceptibility test; type: functional; procedure, shortened: as §1
Staphylococcus aureus [5] = test: Antibacterial activity against methicillin-resistant Staphylococcus aureus JCSC 3063 by micro dilution susceptibility test; type: functional; procedure, shortened: as §1
Staphylococcus aureus [6] = test: Antibacterial activity against methicillin-resistant Staphylococcus aureus NCTC 10442 by micro dilution susceptibility test; type: functional; procedure, shortened: as §1
Staphylococcus aureus [7] = test: Antibacterial activity against methicillin-resistant Staphylococcus aureus 85/2082 by micro dilution susceptibility test; type: functional; procedure, shortened: as §1
Enterococcus faecium = test: Antibacterial activity against vancomycin-resistant Enterococcus faecium by micro dilution susceptibility test; type: functional; procedure, shortened: as §1
Paenibacillus polymyxa = test: Antibacterial activity against Bacillus polymyxa ATCC 842 by micro dilution susceptibility test; type: functional
Procedure, shortened: (§2)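 Microbroth dilution MIC in Mueller–Hinton broth following CLSI guidelines, with vancomycin as positive control; assays run at least in triplicate.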

Escherichia coli = test: Antibacterial activity against Escherichia coli ATCC 8739 by micro dilution susceptibility test; type: functional; procedure, shortened: as §2
Candida albicans = test: Antibacterial activity against Candida albicans ATCC 10231 by micro dilution susceptibility test; type: functional; procedure, shortened: as §2
Staphylococcus aureus [8] = test: Selectivity ratio of MIC for methicillin-resistant Staphylococcus aureus JCSC 2172 to MIC for methicillin-resistant Staphylococcus aureus JCSC 4788; type: functional
Staphylococcus aureus [9] = test: Selectivity ratio of MIC for methicillin-resistant Staphylococcus aureus JCSC 3063 to MIC for methicillin-resistant Staphylococcus aureus JCSC 4788; type: functional
Staphylococcus aureus [10] = test: Selectivity ratio of MIC for methicillin-resistant Staphylococcus aureus JCSC 4469 to MIC for methicillin-resistant Staphylococcus aureus JCSC 4788; type: functional
Staphylococcus aureus [11] = test: Selectivity ratio of MIC for methicillin-resistant Staphylococcus aureus JCSC 4744 to MIC for methicillin-resistant Staphylococcus aureus JCSC 4788; type: functional
[12] = Selectivity ratio of MIC for methicillin-resistant Staphylococcus aureus N315 to MIC for methicillin-resistant Staphylococcus aureus JCSC 4788; type: functional
[13] = Selectivity ratio of MIC for vancomycin-resistant Enterococcus faecium to MIC for methicillin-resistant Staphylococcus aureus JCSC 4788; type: functional
RAW264.7 = test: Cytotoxicity against mouse RAW264.7 cells by MTT assay; type: cell-based
Procedure, shortened: (§3)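 MTT viability assay after 24 h exposure to compound at 1.5625–100 µg mL⁻¹; control cells received DMSO at 0.5% (highest test-well level); IC50 given as mean ± SD of at least triplicate runs.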

SF-268 = test: Cytotoxicity against human SF268 cells by MTT assay; type: cell-based; procedure, shortened: as §3
[14] = Selectivity ratio of IC50 for mouse RAW264.7 cells to MIC for methicillin-resistant Staphylococcus aureus JCSC 4788; type: toxicity
Procedure, shortened: (§4)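 Ratio of 24 h MTT cytotoxicity IC50 (compound 1.5625–100 μg mL−1, 0.5% DMSO control) to MIC against MRSA JCSC 4788 from CLSI microbroth dilution in MHB; IC50 values expressed as mean ± SD.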

[15] = Selectivity ratio of IC50 for human SF268 cells to MIC for methicillin-resistant Staphylococcus aureus JCSC 4788; type: toxicity; procedure, shortened: as §4
Staphylococcus aureus [16] = test: Bactericidal activity against methicillin-resistant Staphylococcus aureus JCSC 4788 assessed as reduction in colony forming units at 4 times MIC measured after 4 hrs by time kill assay relative to control; type: functional; parameters: scale not given: the % may be the effect or the level left
Procedure, shortened: (§5)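 Time-kill per CLSI: overnight MRSA JCSC 4788 adjusted in 0.85% NaCl to 10^6–10^7 CFU mL−1 and exposed to 0.5×, 1×, 2× and 4× MIC at 35 °C, vancomycin as comparator. Viable plate counts at 0.5, 2, 4, 8 and 24 h; two independent experiments.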

Staphylococcus aureus [17] = test: Bactericidal activity against methicillin-resistant Staphylococcus aureus JCSC 4788 assessed as reduction in bacterial growth at 0.5 to 1 times MIC measured within 8 hrs by time kill assay relative to control; type: functional; parameters: scale not given: the % may be the effect or the level left; procedure, shortened: as §5
Staphylococcus aureus [18] = test: Induction of cytoplasmic membrane hyperpolarization in methicillin-resistant Staphylococcus aureus JCSC 4788 at 1 to 2 times MIC measured after 2 mins by Disc3(5) staining based fluorescence spectrophotometric method; type: functional, organism-based
Procedure, shortened: (§6)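 Exponential-phase MRSA JCSC 4788 washed and set to OD620 0.1 in 5 mM HEPES pH 7. Cells loaded with 0.4 μM DiSC3(5) plus 100 mM KCl for 20 min at 37 °C with agitation. Compound added at 0.5–8× MIC and fluorescence followed at ex 660/em 670 nm; mean ± SD.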

Staphylococcus aureus [19] = test: Induction of cytoplasmic membrane hyperpolarization in methicillin-resistant Staphylococcus aureus JCSC 4788 at 4 to 8 times MIC measured up to 9 mins by Disc3(5) staining based fluorescence spectrophotometric method; type: functional, organism-based; procedure, shortened: as §6
Staphylococcus aureus [20] = test: Induction of cytoplasmic membrane disruption in methicillin-resistant Staphylococcus aureus JCSC 4788 measured after 3 hrs by SYTOX green dye based fluorescence microscopic analysis; type: functional, organism-based
Procedure, shortened: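 MRSA JCSC 4788 suspension (OD620 0.4) treated with compound or vancomycin for 3 h, stained with 3 μM SYTOX Green, fixed on glass slides and viewed by fluorescence microscopy at 485 nm excitation.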

Staphylococcus aureus [21] = test: Antibacterial activity against methicillin-resistant Staphylococcus aureus JCSC 4788 at sub-MIC re-passaged at 24 hrs intervals for 20 times by micro dilution susceptibility test; type: functional, organism-based
Procedure, shortened: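 Exponential-phase MRSA JCSC 4788 at 37 °C passaged into fresh MHB containing compound at a sub-inhibitory concentration and re-passaged at 24 h intervals up to at least 20 passages; MIC then redetermined by CLSI microbroth dilution in MHB. Resistance defined as a more than 4-fold increase over the initial MIC.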

Staphylococcus aureus [22] = test: Antibacterial activity against methicillin-resistant Staphylococcus aureus JCSC 4788 in Balb/c mouse skin infection model assessed as reduction in skin ulcer formation at 40 ug administered as single dose via intradermal route measured 3 to 8 days post-infection; type: functional, organism-based
Procedure, shortened: (§7)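 Female BALB/c mice (18–20 g) injected intradermally in abdominal skin with 0.1 mL of MRSA JCSC 4788 (1×10^8 CFU) mixed with a single 40 μg dose in DMSO; DMSO-vehicle controls. Body weight and lesion size recorded daily for 11 days, ulcers imaged at 3 and 8 days; n = 6, mean ± SD.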

Staphylococcus aureus [23] = test: Antibacterial activity against methicillin-resistant Staphylococcus aureus JCSC 4788 in Balb/c mouse skin infection model assessed as reduction in infection-induced morbidity by measuring increase in body weight at 40 ug administered as single dose via intradermal route measured daily for 11 days; type: functional, organism-based; procedure, shortened: as §7
Staphylococcus aureus [24] = test: Antibacterial activity against methicillin-resistant Staphylococcus aureus JCSC 4788 in Balb/c mouse skin infection model assessed as reduction in infection-induced morbidity by measuring decrease in wound size at 40 ug administered as single dose via intradermal route measured daily for 11 days; type: functional, organism-based; procedure, shortened: as §7

CCCCCCCC(=O)c1c(O)cc(O)c2c1OC1=C(C(=O)C(C)(C)C(=O)C1(C)C)C2CC(C)C (stereo not given)
MIC (Staphylococcus aureus [1]): 0.25 to 0.5 µg/mL (≈ 0.516 to 1.03 µM) | MIC (Staphylococcus aureus [2]): 0.25 µg/mL (≈ 0.516 µM) | MIC (Staphylococcus aureus [3]): 0.5 µg/mL (≈ 1.03 µM) | MIC (Staphylococcus aureus [4]): 0.25 µg/mL (≈ 0.516 µM) | MIC (Staphylococcus aureus [5]): 0.25 µg/mL (≈ 0.516 µM) | MIC (Staphylococcus aureus [6]): 0.5 µg/mL (≈ 1.03 µM) | MIC (Staphylococcus aureus [7]): 0.25 µg/mL (≈ 0.516 µM) | MIC (Enterococcus faecium): 2 µg/mL (≈ 4.13 µM) | MIC (Paenibacillus polymyxa): > 32 µg/mL | MIC (Escherichia coli): > 32 µg/mL | MIC (Candida albicans): > 32 µg/mL | Selectivity ratio (Staphylococcus aureus [8]): 0.5 - 2 | Selectivity ratio (Staphylococcus aureus [9]): 0.5 - 2 | Selectivity ratio (Staphylococcus aureus [10]): 0.5 - 2 | Selectivity ratio (Staphylococcus aureus [11]): 0.5 - 2 | Selectivity ratio [12]: 0.5 to 2 | Selectivity ratio [13]: 0.5 to 2 | IC50 (RAW264.7): 5.6 µg/mL (≈ 11.6 µM) | IC50 (SF-268): 10.2 µg/mL (≈ 20.9 µM) | Selectivity ratio [14]: 22.4 | Selectivity ratio [15]: 40.6 | Activity (Staphylococcus aureus [16]): 99.9% | Activity (Staphylococcus aureus [17]): >90% | Activity (Staphylococcus aureus [18]): Active | Activity (Staphylococcus aureus [19]): Active | Activity (Staphylococcus aureus [20]): Active | Activity (Staphylococcus aureus [21]): Active | Activity (Staphylococcus aureus [22]): Active | Activity (Staphylococcus aureus [23]): Active | Activity (Staphylococcus aureus [24]): Active
